According to ChEMBL document CHEMBL1128204, “Novel non-nucleoside inhibitors of human immunodeficiency virus type 1 (HIV-1) reverse transcriptase. 4. 2-Substituted dipyridodiazepinones as potent inhibitors of both wild-type and cysteine-181 HIV-1 reverse transcriptase enzymes” (J Med Chem, 1995):

Assays:
[1] = biological target: Human immunodeficiency virus type 1 reverse transcriptase (Human immunodeficiency virus 1, UniProt Q72547); assay: Inhibitory concentration against HIV-1 wild type Reverse transcriptase (RT)
[2] = biological target: Human immunodeficiency virus type 1 reverse transcriptase (Human immunodeficiency virus 1, UniProt Q72547, Y181C); assay: Inhibitory activity against HIV-1 Y181C Reverse transcriptase (RT)
Summary of the method: (§1)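 The enzyme was either p66/p51 heterodimer purified to near homogeneity or crude E. coli lysate containing the mutant RT. Inhibitory concentration was measured in an RT enzyme assay.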

[3] = biological target: Human immunodeficiency virus type 1 reverse transcriptase (Human immunodeficiency virus 1, UniProt Q72547, P236L); assay: Inhibitory concentration against mutant reverse transcriptase of P236L was determined which is in turn resistant to BHAP; summary of the method: as §1
[4] = biological target: Human immunodeficiency virus type 1 reverse transcriptase (Human immunodeficiency virus 1, UniProt Q72547, L100I); assay: Inhibitory concentration against mutant reverse transcriptase of L100I was determined which is in turn resistant TIBO; summary of the method: as §1
[5] = biological target: Human immunodeficiency virus type 1 reverse transcriptase (Human immunodeficiency virus 1, UniProt Q72547, E138K); assay: Inhibitory concentration against mutant reverse transcriptase of E138K was determined which is in turn resistant to TSAO; summary of the method: as §1
[6] = biological target: Human immunodeficiency virus type 1 reverse transcriptase (Human immunodeficiency virus 1, UniProt Q72547, K103N); assay: Inhibitory concentration against mutant reverse transcriptase of K103N was determined which is in turn resistant to pyridinones; summary of the method: as §1
C8166 = assay: Inhibitory concentration against cell culture of Human T-cell line c8166 infected with HIV-1 IIIB strain was determined; format: functional, cell-based

Row | Structure (SMILES) | IC50 [1] [µM] | IC50 [2] [µM] | further results
1 | CCN1c2ncccc2C(=O)N(C)c2ccc(-c3nccs3)nc21 | 0.1 | 0.24 | 
2 | CCN1c2ncccc2C(=O)Nc2c(C)cc(N(C)CCO)nc21 | 0.01 | > 1 | 
3 | CCN1c2ncccc2C(=O)N(C)c2ccc(-c3ncco3)nc21 | 0.22 | 0.82 | 
4 | CCN1c2ncccc2C(=O)N(C)c2cccnc21 |  | 2.2 | 
5 | Cc1cc(Cl)nc2c1NC(=O)c1cccnc1N2C1CC1 | 0.02 | 0.78 | 
6 | CCN1c2ncccc2C(=O)N(C)c2ccc(-c3cccc(OC)c3)nc21 | 0.15 | 0.21 | 
7 | CCN1c2ncccc2C(=O)N(C)c2ccc(N3CC=CC3)nc21 | 0.03 | 0.64 | 
8 | CCN1c2ncccc2C(=O)N(C)c2ccc(N3CCOCC3)nc21 | 0.4 | > 1 | 
9 | CN1C(=O)c2cccnc2N(C2CC2)c2nc(-c3cc[nH]c3)ccc21 | 0.05 | 0.06 | 
10 | CCN1c2ncccc2C(=O)N(C)c2ccc(-n3cccn3)nc21 | 0.31 | 0.56 | 
11 | COc1ccc2c(n1)N(C1CC1)c1ncccc1C(=O)N2C | 0.12 | 1.1 | 
12 | CCN1c2ncccc2C(=O)N(C)c2ccc(-c3cn[nH]c3)nc21 | 0.02 | 0.06 | IC50 [3]: 0.13 µM; IC50 [4]: 2.5 µM; IC50 [5]: 0.05 µM; IC50 [6]: 0.08 µM; IC50 (C8166): 0.04 µM
13 | Cc1ccnc2c1NC(=O)c1cccnc1N2C1CC1 [NEVIRAPINE] |  |  | IC50 (C8166): 0.04 µM
14 | CCN1c2ncccc2C(=O)Nc2c(C)cc(N3CCSCC3)nc21 | 0.15 | > 1 | 
15 | CCN1c2ncccc2C(=O)N(C)c2ccc(-c3ccccc3)nc21 | 0.23 | 1.4 | 
16 | CCN1c2ncccc2C(=O)Nc2c(C)cc(Cl)nc21 | 0.01 | 0.8 | 
17 | CCN1c2ncccc2C(=O)N(C)c2ccc(-c3ccc(OC)cc3)nc21 | 1.4 | 3.2 | 
18 | CN1C(=O)c2cccnc2N(C2CC2)c2nc(-c3cccnc3)ccc21 | 0.18 | 0.44 | 
19 | CCN1c2ncccc2C(=O)N(C)c2ccc(-c3ccco3)nc21 | 0.11 | 0.16 | 
20 | CCN1c2ncccc2C(=O)N(C)c2ccc(/C=C/C(=O)OC)nc21 | 0.18 | 0.67 | 
21 | CCN1c2ncccc2C(=O)N(C)c2ccc(N(C)C)nc21 | 0.07 | 0.77 | 
22 | CCN1c2ncccc2C(=O)Nc2c(C)ccnc21 | 0.04 | 1.8 | 
23 | CCN1c2ncccc2C(=O)N(C)c2ccc(-c3ccc(OC)nc3)nc21 | 1.2 | 3 | 

Row | Structure (SMILES) | IC50 [1] [µM] | IC50 [2] [µM] | further results
24 | CCNc1ccc2c(n1)N(CC)c1ncccc1C(=O)N2C | 0.23 | 1.3 | 
25 | CCN1c2ncccc2C(=O)Nc2c(C)cc(F)nc21 | 0.02 | 0.85 | 
26 | CCN1c2ncccc2C(=O)N(C)c2ccc(N)nc21 | > 1 | > 1 | 
27 | CCN1c2ncccc2C(=O)Nc2c(C)cc(C(C)C)nc21 | 1 | > 1 | 
28 | CCN1c2ncccc2C(=O)Nc2c(C)cc(C(C)(C)C)nc21 | > 1 | > 1 | 
29 | CCN1c2ncccc2C(=O)N(C)c2ccc(-c3ccc(N)cc3)nc21 | 0.04 | 0.12 | IC50 [3]: 0.26 µM; IC50 [4]: 0.57 µM; IC50 [5]: 0.06 µM; IC50 [6]: 0.26 µM; IC50 (C8166): 0.55 µM
30 | CCN1c2ncccc2C(=O)N(C)c2ccc(-c3ccsc3)nc21 | 0.1 | 0.3 | 
31 | CCN1c2ncccc2C(=O)N(C)c2ccc(C)nc21 | 0.12 | 1.2 | 
32 | CCN1c2ncccc2C(=O)N(C)c2ccc(-c3ccoc3)nc21 | 0.04 | 0.11 | 
33 | CCN1c2ncccc2C(=O)N(C)c2ccc(-c3ccc(O)cc3)nc21 | 0.07 | 0.27 | IC50 [3]: 0.001 µM; IC50 [4]: 0.5 µM; IC50 [5]: 0.06 µM; IC50 [6]: 0.01 µM; IC50 (C8166): 0.3 µM
34 | CCN1c2ncccc2C(=O)N(C)c2ccc(Cl)nc21 | 0.08 | 0.21 | IC50 [3]: 0.02 µM; IC50 [5]: 0.12 µM; IC50 [6]: 1.1 µM; IC50 (C8166): 0.16 µM
35 | CCN1c2ncccc2C(=O)Nc2c(C)cc(C)nc21 | 0.02 | > 1 | 
36 | CCN1c2ncccc2C(=O)N(C)c2ccc(-c3cccc(N)c3)nc21 |  | 0.56 | 
37 | CCN1c2ncccc2C(=O)Nc2c(C)cc(SC)nc21 | 0.02 | > 1 | 
38 | CCN1c2ncccc2C(=O)N(C)c2ccc(-c3ccccn3)nc21 | 0.18 | 1.6 | 
39 | CCN1c2ncccc2C(=O)N(C)c2ccc(-c3cc[nH]n3)nc21 | 0.39 | 0.29 | 
40 | CCc1cc(C)c2c(n1)N(CC)c1ncccc1C(=O)N2 | 0.09 | 1.7 | 
41 | CCN1c2ncccc2C(=O)N(C)c2ccc(-n3cccc3)nc21 | 0.09 | 0.21 | 
42 | CCN1c2ncccc2C(=O)N(C)c2ccc(NC)nc21 | 0.19 | 0.71 | 
43 | CCN1c2ncccc2C(=O)N(C)c2ccc(N3CCCC3)nc21 | 0.02 | 3.8 | 
44 | CCN1c2ncccc2C(=O)N(C)c2ccc(=O)[nH]c21 | 0.47 | > 1 | 
45 | Cc1cc(C)c2c(n1)N(C1CC1)c1ncccc1C(=O)N2 | 0.07 | 1.2 | 
46 | CCN1c2ncccc2C(=O)Nc2c(C)cc(NCCCO)nc21 | 0.09 | > 1 | 

Row | Structure (SMILES) | IC50 [1] [µM] | IC50 [2] [µM] | further results
47 | CCN1c2ncccc2C(=O)N(C)c2ccc(-c3ccc(O)nc3)nc21 | 1.1 | > 1 | 
48 | CN1C(=O)c2cccnc2N(C2CC2)c2nc(-c3cn[nH]c3)ccc21 | 0.06 | 0.05 | IC50 [3]: 0.34 µM; IC50 [4]: 1.5 µM; IC50 [5]: 0.46 µM; IC50 [6]: 0.42 µM; IC50 (C8166): 0.12 µM
49 | CCN1c2ncccc2C(=O)N(C)c2ccc(N3CCCCC3)nc21 | 0.3 | > 1 | 
50 | CCN1c2ncccc2C(=O)N(C)c2ccc(-c3cc[nH]c3)nc21 | 0.03 | 0.04 | IC50 [3]: 0.13 µM; IC50 [4]: 0.41 µM; IC50 [5]: 0.07 µM; IC50 [6]: 0.05 µM; IC50 (C8166): 0.04 µM
51 | CCN1c2ncccc2C(=O)N(C)c2ccc(-c3ncc[nH]3)nc21 | 0.13 | 0.19 | 
52 | C/C=C/Nc1ccc2c(n1)N(CC)c1ncccc1C(=O)N2C | 0.39 | > 1 | 
53 | CCN1c2ncccc2C(=O)N(C)c2ccc(-c3ccc[nH]3)nc21 | 0.07 | 0.07 | 
54 | CCN1c2ncccc2C(=O)N(C)c2ccc(/C=C/C(N)=O)nc21 | 0.25 | 2.4 | 
55 | CCN1c2ncccc2C(=O)N(C)c2ccc(-c3cnc[nH]3)nc21 | 3.7 | 0.74 | 
56 | CCN1c2ncccc2C(=O)N(C)c2ccc(OC)nc21 | 0.04 | 0.6 | 
57 | CCN1c2ncccc2C(=O)N(C)c2ccc(-c3ccccc3OC)nc21 | 0.82 | 2.5 | 
58 | CCN1c2ncccc2C(=O)N(C)c2ccc(-c3cccc(O)c3)nc21 | 0.1 | 0.18 | 
59 | CCN1c2ncccc2C(=O)N(C)c2ccc(-c3cccs3)nc21 | 0.14 | 0.42 | 
60 | CN1C(=O)c2cccnc2N(C2CC2)c2nc(Cl)ccc21 |  | 0.92 | 
61 | CCN1c2ncccc2C(=O)Nc2c(C)cc(NCCO)nc21 | 0.09 | > 1 | 
62 | C#Cc1ccc2c(n1)N(CC)c1ncccc1C(=O)N2C | 0.14 | 0.42 | 
63 | CCN1c2ncccc2C(=O)N(C)c2ccc(-c3ccc(N)nc3)nc21 | 0.05 | 0.26 | IC50 [3]: 0.04 µM; IC50 [4]: 0.24 µM; IC50 [5]: 0.02 µM; IC50 [6]: 0.41 µM; IC50 (C8166): 0.24 µM
64 | CCN1c2ncccc2C(=O)Nc2c(C)cc(N3CCC(O)C3)nc21 (stereo unspecified) | 0.04 | > 1 | 
65 | CN1C(=O)c2cccnc2N(C2CC2)c2nc(Br)ccc21 | 0.03 | 2.1 | 
66 | CN1C(=O)c2cccnc2N(C2CC2)c2nc(-c3ccncc3)ccc21 | 0.15 | 0.32 | 
67 | CCN1c2ncccc2C(=O)N(C)c2ccc(-c3cnco3)nc21 | 0.11 | 0.56 | 
68 | CCN1c2ncccc2C(=O)N(C)c2ccc(-c3cncs3)nc21 | 0.38 | 1.1 | 
